Active and inactive are the calls of the source. The calls are words filed in the database; no cut-off is given here.
Assays:
[1] = target: T1, C-X-C chemokine receptor type 4 (Homo sapiens, UniProt P61073); assay: Inhibition of [125I]SDF1 binding to CXCR4 transfected in CHO cells; format: cell-based
Outline: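 CXCR4-expressing stable CHO transfectants were harvested with trypsin-EDTA, recovered 4-5 h in complete medium, and washed in cold PBS with 2 mg/mL BSA. Cells at 1 × 10⁷/mL were incubated with 0.1 nM [¹²⁵I]-SDF-1 for 2 h on ice with agitation. Bound label was separated by centrifugation through oil and gamma-counted.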

[2] = system: Human immunodeficiency virus 1; assay: Inhibition of HIV1-induced cytopathogenicity in MT4 cells; format: functional, organism-based; conditions: Human immunodeficiency virus 1, MT4
Outline: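 MT-4 cells were grown in RPMI 1640 with 10% heat-inactivated FCS and penicillin/streptomycin. Cells infected with HIV-1 IIIB (X4 strain) at MOI 0.01 were plated at 1.5 × 10⁴ cells/well with various compound concentrations. After 5 days at 37 °C in CO₂, viable cells were counted by MTT. EC50 for protection is the mean of ≥3 independent experiments.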

[3] = target: T1, C-X-C chemokine receptor type 4; assay: Antagonist activity against CXCR4 transfected in CHO cells upto 1 uM; format: functional, cell-based

T1 sequence (P61073 whole entry): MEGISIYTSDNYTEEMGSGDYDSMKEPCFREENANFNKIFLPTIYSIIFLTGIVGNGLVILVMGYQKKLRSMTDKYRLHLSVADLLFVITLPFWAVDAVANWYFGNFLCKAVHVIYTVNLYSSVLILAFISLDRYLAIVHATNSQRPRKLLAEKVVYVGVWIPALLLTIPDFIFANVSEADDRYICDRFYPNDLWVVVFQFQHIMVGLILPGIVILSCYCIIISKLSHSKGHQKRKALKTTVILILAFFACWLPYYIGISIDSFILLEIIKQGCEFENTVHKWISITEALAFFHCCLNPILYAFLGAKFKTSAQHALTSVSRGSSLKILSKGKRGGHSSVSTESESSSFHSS

Row | Compound | IC50 [1] | EC50 [2] | further results
1 | CN1C(=O)[C@@H](Cc2ccc(O)cc2)NC(=O)CNC(=O)[C@H](Cc2ccc3ccccc3c2)NC(=O)[C@H](CCCNC(=N)N)NC(=O)[C@H]1CCCNC(=N)N | 3 nM | 88 nM | –
2 | C[C@@H]1NC(=O)[C@H](Cc2ccc3ccccc3c2)NC(=O)CNC(=O)[C@@H](Cc2ccc(O)cc2)NC(=O)[C@@H](CCCNC(=N)N)NC1=O | – | – | Activity [3]: inactive
3 | CN1C(=O)CNC(=O)[C@H](Cc2ccc3ccccc3c2)NC(=O)[C@H](CCCNC(=N)N)NC(=O)[C@@H](CCCNC(=N)N)NC(=O)[C@H]1Cc1ccc(O)cc1 | 157 nM | – | –
4 | N=C(N)NCCC[C@@H]1NC(=O)[C@H](CCCNC(=N)N)NC(=O)[C@@H](Cc2ccc(O)cc2)NC(=O)[C@@H]2CCCCN2C(=O)[C@H](Cc2ccc3ccccc3c2)NC1=O | > 1000 nM | – | –
5 | N=C(N)NCCC[C@@H]1NC(=O)[C@@H](CCCNC(=N)N)NC(=O)[C@@H](Cc2ccc(O)cc2)NC(=O)[C@H]2CCCN2C(=O)[C@H](Cc2ccc3ccccc3c2)NC1=O | > 1000 nM | – | –
6 | C[C@@H]1NC(=O)CNC(=O)[C@@H](Cc2ccc(O)cc2)NC(=O)[C@H](CCCNC(=N)N)NC(=O)[C@H](CCCNC(=N)N)NC1=O | – | – | Activity [3]: inactive
7 | C[C@@H]1NC(=O)CNC(=O)[C@@H](Cc2ccc(O)cc2)NC(=O)[C@@H](CCCNC(=N)N)NC(=O)[C@H](CCCNC(=N)N)NC1=O | – | – | Activity [3]: inactive
8 | N=C(N)NCCC[C@@H]1NC(=O)[C@@H](CCCNC(=N)N)NC(=O)[C@@H](Cc2ccc(O)cc2)NC(=O)[C@H]2CCCCN2C(=O)[C@H](Cc2ccc3ccccc3c2)NC1=O | > 1000 nM | – | –
9 | N=C(N)NCCC[C@@H]1NC(=O)[C@@H](CCCNC(=N)N)NC(=O)[C@@H](Cc2ccc(O)cc2)NC(=O)[C@@H]2CCCCN2C(=O)[C@H](Cc2ccc3ccccc3c2)NC1=O | 640 nM | – | –
10 | N=C(N)NCCC[C@@H]1NC(=O)[C@H](CCCNC(=N)N)NC(=O)[C@@H](Cc2ccc(O)cc2)NC(=O)[C@H]2CCCCN2C(=O)[C@H](Cc2ccc3ccccc3c2)NC1=O | > 1000 nM | – | –
11 | N=C(N)NCCC[C@@H]1NC(=O)[C@H](CCCNC(=N)N)NC(=O)[C@@H](Cc2ccc(O)cc2)NC(=O)[C@H]2CCCN2C(=O)[C@H](Cc2ccc3ccccc3c2)NC1=O | > 1000 nM | – | –
12 | CN1C(=O)[C@H](CCCNC(=N)N)NC(=O)[C@H](CCCNC(=N)N)NC(=O)[C@@H](Cc2ccc(O)cc2)NC(=O)CNC(=O)[C@@H]1Cc1ccc2ccccc2c1 | 250 nM | – | –
13 | N=C(N)NCCC[C@@H]1NC(=O)[C@@H](CCCNC(=N)N)NC(=O)[C@@H](Cc2ccc(O)cc2)NC(=O)[C@@H]2CCCN2C(=O)[C@H](Cc2ccc3ccccc3c2)NC1=O | > 1000 nM | – | –
14 | C[C@@H]1NC(=O)[C@H](CCCNC(=N)N)NC(=O)[C@@H](CCCNC(=N)N)NC(=O)[C@@H](Cc2ccc(O)cc2)NC(=O)CNC1=O | > 1000 nM | > 120000 nM | –
15 | N=C(N)NCCC[C@@H]1NC(=O)[C@H](CCCNC(=N)N)NC(=O)[C@@H](Cc2ccc(O)cc2)NC(=O)CCNC(=O)[C@H](Cc2ccc3ccccc3c2)NC1=O | 47 nM | 3000 nM | –
16 | CN1CC(=O)N[C@H](Cc2ccc(O)cc2)C(=O)N[C@H](CCCNC(=N)N)C(=O)N[C@@H](CCCNC(=N)N)C(=O)N[C@@H](Cc2ccc3ccccc3c2)C1=O | 256 nM | – | –
17 | N=C(N)NCCC[C@@H]1NC(=O)[C@H](CCCNC(=N)N)NC(=O)[C@@H](Cc2ccc(O)cc2)NC(=O)[C@@H]2CCCN2C(=O)[C@H](Cc2ccc3ccccc3c2)NC1=O | > 1000 nM | – | –
18 | CN1C(=O)CNC(=O)[C@H](Cc2ccc3ccccc3c2)NC(=O)[C@H](CCCNC(=N)N)NC(=O)[C@H](CCCNC(=N)N)NC(=O)[C@H]1Cc1ccc(O)cc1 | 128 nM | – | –
19 | C[C@@H]1NC(=O)[C@H](CCCNC(=N)N)NC(=O)[C@H](CCCNC(=N)N)NC(=O)[C@@H](Cc2ccc(O)cc2)NC(=O)CNC1=O | > 1000 nM | > 120000 nM | –
20 | C[C@H]1NC(=O)CNC(=O)[C@H](Cc2ccc3ccccc3c2)NC(=O)[C@H](CCCNC(=N)N)NC(=O)[C@@H](CCCNC(=N)N)NC1=O | 130 nM | 29000 nM | –
21 | C[C@@H]1NC(=O)[C@H](Cc2ccc3ccccc3c2)NC(=O)CNC(=O)[C@@H](Cc2ccc(O)cc2)NC(=O)[C@H](CCCNC(=N)N)NC1=O | – | – | Activity [3]: inactive
22 | CN1C(=O)[C@H](CCCNC(=N)N)NC(=O)[C@@H](CCCNC(=N)N)NC(=O)[C@@H](Cc2ccc(O)cc2)NC(=O)CNC(=O)[C@@H]1Cc1ccc2ccccc2c1 | 563 nM | – | –
23 | C[C@@H]1NC(=O)[C@H](CCCNC(=N)N)NC(=O)[C@H](CCCNC(=N)N)NC(=O)[C@@H](Cc2ccc(O)cc2)NC(=O)CN(C)C1=O | – | – | IC50 ([1]; cho): 167 nM
24 | C[C@H]1NC(=O)CNC(=O)[C@H](Cc2ccc3ccccc3c2)NC(=O)[C@H](CCCNC(=N)N)NC(=O)[C@H](CCCNC(=N)N)NC1=O | > 1000 nM | 115000 nM | –

More lines, main results first:

Row | IC50 [1] | EC50 [2] | Compound | further results
25 | – | 12000 nM | C[C@@H]1NC(=O)[C@@H](Cc2ccc(O)cc2)NC(=O)CNC(=O)[C@H](Cc2ccc3ccccc3c2)NC(=O)[C@H](CCCNC(=N)N)NC1=O | –
26 | – | 160 nM | N=C(N)NCCC[C@@H]1NC(=O)[C@H](CCCNC(=N)N)NC(=O)[C@@H](Cc2ccc(O)cc2)NC(=O)CNC(=O)[C@H](Cc2ccc3ccccc3c2)NC1=O | –
27 | 11 nM | 490 nM | C[C@H]1NC(=O)[C@H](Cc2ccc3ccccc3c2)NC(=O)[C@H](CCCNC(=N)N)NC(=O)[C@H](CCCNC(=N)N)NC(=O)[C@@H](Cc2ccc(O)cc2)NC1=O | –
28 | – | 390 nM | N=C(N)NCCC[C@@H]1NC(=O)[C@@H](CCCNC(=N)N)NC(=O)[C@@H](Cc2ccc(O)cc2)NC(=O)CNC(=O)[C@H](Cc2ccc3ccccc3c2)NC1=O | –
29 | 11 nM | 670 nM | C[C@H]1NC(=O)[C@H](Cc2ccc3ccccc3c2)NC(=O)[C@H](CCCNC(=N)N)NC(=O)[C@@H](CCCNC(=N)N)NC(=O)[C@@H](Cc2ccc(O)cc2)NC1=O | –
30 | – | 16000 nM | C[C@H]1NC(=O)[C@@H](Cc2ccc(O)cc2)NC(=O)CNC(=O)[C@H](Cc2ccc3ccccc3c2)NC(=O)[C@H](CCCNC(=N)N)NC1=O | –
31 | – | 1400 nM | CN1C(=O)[C@@H](Cc2ccc(O)cc2)NC(=O)CNC(=O)[C@H](Cc2ccc3ccccc3c2)NC(=O)[C@H](CCCNC(=N)N)NC(=O)[C@@H]1CCCNC(=N)N | –
32 | 99 nM | 9530 nM | CN1C(=O)[C@H](CCCNC(=N)N)NC(=O)[C@@H](Cc2ccc(O)cc2)NC(=O)CNC(=O)[C@H](Cc2ccc3ccccc3c2)NC(=O)[C@@H]1CCCNC(=N)N | –
33 | 92 nM | 10000 nM | C[C@@H]1NC(=O)[C@H](Cc2ccc3ccccc3c2)NC(=O)[C@H](CCCNC(=N)N)NC(=O)[C@@H](CCCNC(=N)N)NC(=O)[C@@H](Cc2ccc(O)cc2)NC1=O | –
34 | 21 nM | 782 nM | CN1C(=O)[C@@H](CCCNC(=N)N)NC(=O)[C@@H](Cc2ccc(O)cc2)NC(=O)CNC(=O)[C@H](Cc2ccc3ccccc3c2)NC(=O)[C@@H]1CCCNC(=N)N | –
35 | 170 nM | 20000 nM | C[C@@H]1NC(=O)[C@H](Cc2ccc3ccccc3c2)NC(=O)[C@H](CCCNC(=N)N)NC(=O)[C@H](CCCNC(=N)N)NC(=O)[C@@H](Cc2ccc(O)cc2)NC1=O | –
36 | > 1000 nM | 60000 nM | C[C@@H]1NC(=O)[C@@H](CCCNC(=N)N)NC(=O)[C@@H](Cc2ccc(O)cc2)NC(=O)CNC(=O)[C@H](Cc2ccc3ccccc3c2)NC1=O | –
37 | 350 nM | 38000 nM | N=C(N)NCCC[C@@H]1NC(=O)[C@@H](CCCNC(=N)N)NC(=O)[C@@H](Cc2ccc(O)cc2)NC(=O)CCNC(=O)[C@H](Cc2ccc3ccccc3c2)NC1=O | –
38 | > 1000 nM | > 120000 nM | C[C@@H]1NC(=O)[C@H](CCCNC(=N)N)NC(=O)[C@@H](Cc2ccc(O)cc2)NC(=O)CNC(=O)[C@H](Cc2ccc3ccccc3c2)NC1=O | –
